The values that follow come from ChEMBL document CHEMBL4765449, “Synthesis, biological evaluation and toxicity of novel tetrandrine analogues” (Eur J Med Chem, 2020).

Activity calls are given as the source filed them. No cut-off for these calls is given here.

The subject of series [1] is HepG2. The experiment in a line: Cytotoxicity against human HepG2 cells overexpressing EGFP-CYP3A4 assessed as reduction in cell viability at 15 uM measured after 24 hrs by propidium iodide staining based flow cytometry. It counts as functional. An outline of the steps:
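HepG2 stably transfected (G418 0.5 mg/mL, four weeks; plasmid confirmed by PCR) with pcDNA3-CYP3A4-EGFP or empty vector, 0.1 × 10^6 per well, adhered overnight; 15 μM compound 24 h. Propidium iodide staining and flow cytometry; specific cell death relative to control. Three independent experiments.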

Series [2] relates to CEM. The series is described as follows: Inhibition of P-gp in vincristine-resistant human CEM cells at 0.1 to 1 uM using calcein-AM as substrate preincubated for 30 mins followed by compound washout and subsequent substrate addition measured after 60 mins by flow cytometric analysis. Type of series: cell-based. As to conditions: dose 0.1-1 µM.
For series [3], the system named is CCRF-CEM. The experiment in a line: Effect on P-gp expression in vincristine-resistant human CEM cells at 1 uM measured after 1.5 hrs by immunostaining based flow cytometry. It counts as functional, cell-based. An outline of the steps: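 VCR-R CEM, 2 × 10^4 cells, 1 μM compound 1.5 h at 37 °C; washed in ice-cold 1% BSA/PBS, stained 30 min at 4 °C in dark with FITC anti-human P-gp, isotype control for background; flow cytometry, gMFI normalized to DMSO. Three independent experiments.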
(In general: A flow cytometer gives signals particle by particle.)

The subject of series [4] is CEM. The series is described as follows: Inhibition of P-gp in vincristine-resistant human CEM cells assessed as potentiation of vincristine-induced apoptosis 1 uM measured after 48 hrs by propidium iodide staining based flow cytometry. It counts as cell-based. An outline of the steps: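 VCR-R CEM, 0.125 × 10^6 per well, rested 4 h, then incubated 48 h with increasing vincristine with or without 1 μM compound; apoptosis by propidium iodide staining and flow cytometry. Three independent experiments.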

The test system of series [5] is CEM. The series is described as follows: Effect on AKT phosphorylation at Ser473 residue in vincristine-resistant human CEM cells at 5 uM measured after 24 hrs by Western blot analysis. It counts as cell-based. Put shortly: (§1)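 VCR-R CEM cells, 2 × 10^6 per well, seeded 4 h before 5 μM compound or DMSO for 24 h; RIPA lysis, SDS-PAGE, PVDF blotting, chemiluminescence. Probed for p-Akt (Ser473), total Akt, PARP, Bcl-xL, Mcl-1; stain-free total protein as loading control.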
On the technique in general: A western blot detects proteins with antibodies after separation by electrophoresis.

For series [6], the system named is CCRF-CEM. The series is described as follows: Effect on Bcl-XL expression in vincristine-resistant human CEM cells at 5 uM measured after 24 hrs by Western blot analysis. Type of series: functional, cell-based. Put shortly:
as §1

Series [7] deals with CCRF-CEM. The experiment in a line: Effect on MCL1 expression in vincristine-resistant human CEM cells at 5 uM measured after 24 hrs by Western blot analysis. Type of series: functional, cell-based. An outline of the steps:
as §1

In series [8] the test system is CCRF-CEM. The experiment in a line: Induction of mitochondrial membrane disruption in vincristine-resistant human CEM cells at 5 uM measured after 24 hrs by JC-1 dye based flow cytometric analysis. It counts as functional, cell-based. Put shortly:
(§2)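 Cells (HepG2 adhered overnight; VCR-R CEM seeded 4 h before) treated with DMSO or 5 μM for 24 h; JC-1 (1 μg/mL) 1 h before harvest, PBS wash, flow cytometry; green shift read as loss of ΔΨm. CCCP (100 μM, 1 h) positive control; elacridar (5 μM) present for CEM staining.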

For series [9], the system named is HepG2. The experiment in a line: Induction of apoptosis in human HepG2 cells assessed as increase in PARP cleavage at 5 uM measured after 24 hrs by Western blot analysis. Type of series: functional, cell-based. Put shortly:
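HepG2, 0.5 × 10^6 per well, adhered overnight, then DMSO or 5 μM compound; RIPA lysates immunoblotted by SDS-PAGE/PVDF with chemiluminescent detection.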

Series [10] concerns HepG2. The series is described as follows: Induction of mitochondrial membrane disruption in human HepG2 cells at 5 uM measured after 24 hrs by JC-1 dye based flow cytometric analysis. It counts as functional, cell-based. An outline of the steps: as §2
Series [11] deals with HepaRG. The series is described as follows: Cytotoxicity against human HepaRG cells assessed as reduction in cell viability at 10 uM measured after 24 hrs by Celltiter-blue cell viability assay. Type of series: cell-based. Put shortly: (§3)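 Differentiated HepaRG cells (Maintenance/Metabolism medium) exposed 24 h to 10 or 20 μM compound; viability by CellTiter-Blue, normalized to vehicle control. Means ± SEM of three independent experiments.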
On the technique in general: Resazurin is reduced to fluorescent resorufin, in cell work by metabolically active cells.

Series [12] relates to HepaRG. The series is described as follows: Cytotoxicity against human HepaRG cells assessed as reduction in cell viability at 20 uM measured after 24 hrs by Celltiter-blue cell viability assay. It counts as cell-based. Put shortly: as §3

`COc1cc2c(cc1OC)[C@@H](Cc1ccc(Oc3cc(C[C@@H]4c5cc(OC)c(OC)cc5CCN4C)ccc3O)cc1)N(C)CC2`: in [1], the outcome was Active.
Same read-out and setting: next, `COc1cc2c3cc1Oc1c(OC)c(OC)cc4c1[C@@H](Cc1ccc(O)c(c1)Oc1ccc(cc1)C[C@@H]3N(C)CC2)N(C)CC4`: “Active”.
Turning to `COc1cc2c3cc1Oc1c(OC)c(OC)cc4c1C(CCCCOc1ccc(cc1)CC3N(C)CC2)N(C)CC4` (racemic), the result in series [1] was Active. Besides, the inhibition result in series [2] and in [4] was “inactive” throughout. Moreover, the outcome in [3], in [5], in [6], in [7], in [8] and in series [9] was inactive. Besides, the outcome in series [10] was inactive.
`COc1cc2c3cc1Oc1c(OC)c(OC)cc4c1C(Cc1ccc(Cl)c(c1)Oc1ccc(cc1)CC3N(C)CC2)N(C)CC4` (racemic): in [1], the result was Active. The inhibition entry in series [2] and in [4] was “Active” throughout. In addition, the outcome in [3], in series [5], in series [6], in [7], in [8] and in series [9] was inactive. For the same compound, in series [10], the outcome was inactive.
`COc1cc2c3cc1Oc1c(OC)c(OC)cc4c1C(Cc1cccc(c1)Oc1ccc(cc1)CC3N(C)CC2)N(C)CC4` (racemic; form 1): the Activity entry in [11] is “Toxic”.
Consider `COc1cc2c3cc1Oc1c(OC)c(OC)cc4c1C(Cc1cc(cs1)Oc1ccc(cc1)CC3N(C)CC2)N(C)CC4` (racemic; form 2), for which, in [1], the outcome was Active. Besides, the inhibition entry in series [2] and in series [4] was “Active” throughout. Also, the result in [3], in series [5], in series [6], in series [7], in series [8] and in [9] was inactive. Further, in series [10], the result was inactive.
Turning to `COc1cc2c3cc1Oc1c(OC)c(OC)cc4c1C(Cc1cccc(c1)Oc1ccc(cc1)CC3N(C)CC2)N(C)CC4` (racemic; form 2), the outcome in series [1] and in series [8] was Active. In addition, the inhibition result in series [2] and in [4] was “Active” in each case. Besides, the outcome in series [3], in series [5], in [6], in series [7], in series [9] and in series [10] was inactive.
As to `COc1cc2c3cc1Oc1c(OC)c(OC)cc4c1C(CCCCOc1ccc(cc1)CC3N(C)CC2)N(C)CC4` (single isomer, unassigned; diastereomer 2) [listing 1 of 2 here], the Activity result in [11] and in series [12] was “Toxic” in each case.
For the compound `COc1cc2c3cc1Oc1c(OC)c(OC)cc4c1C(CCCCOc1ccc(cc1)CC3N(C)CC2)N(C)CC4` (single isomer, unassigned; diastereomer 2) [listing 2 of 2 here], the result in series [1] was Active. Moreover, the inhibition result in [2] and in series [4] was “inactive” each time. Further, the result in series [3], in series [5], in [6], in series [7], in series [8] and in series [9] was inactive. Besides, the outcome in series [10] was inactive.
